In brackets after ≈: the same amount, converted by molar mass. Activity calls are given as the source filed them. The rule behind the calls is not given here.
How the values were obtained:
[1] = system: Escherichia coli; assay: Antibacterial activity against non-beta-lactamase producing Escherichia coli ATCC 25922 after 48 hrs by microdilution broth method; type: functional, organism-based
Procedure, shortened: (§1)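 Broth microdilution followed CLSI guidelines. Compound was dissolved in 95% ethanol, diluted at least 10-fold into Mueller-Hinton broth, then serially two-fold diluted from 500 to 15.6 μg/mL. Actively growing culture was added at 5 × 10^5 cells/mL. Plates ran 48 h at 37 °C, scored for visible growth at 24 and 48 h. MIC was the lowest concentration without growth. For MBC, 10 μL from each clear well was plated on MH agar. Controls were ethanol and penicillin. Triplicate.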

[2] = system: Moraxella catarrhalis; assay: Antibacterial activity against beta-lactamase producing Moraxella catarrhalis isolate 4 after 48 hrs incubation by microdilution broth method; type: functional; conditions: isolate 4, 48 h; procedure, shortened: as §1
[3] = system: Mycobacterium tuberculosis; assay: Antimycobacterial activity against wild type Mycobacterium tuberculosis H37Rv by Alamar blue assay; type: functional
[4] = system: Moraxella catarrhalis; assay: Antibacterial activity against beta-lactamase producing Moraxella catarrhalis isolate 4 at 10 ug/disc after overnight incubation by disc diffusion assay; type: functional; conditions: for zone of inhibition at 10 µg/disc: read-out: IZ
Procedure, shortened: (§2)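 Isolates were held at −80 °C. Five colonies were suspended in Mueller-Hinton broth to a 0.5 McFarland density and swabbed onto MH agar. Discs carried 10 μg compound, applied in methanol and dried at room temperature. Plates were incubated overnight at 37 °C, and the zone of inhibition was measured in mm from the disc edge. Controls were methanol-only and penicillin discs. Run blinded, in triplicate.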

[5] = system: Moraxella catarrhalis; assay: Antibacterial activity against beta-lactamase producing Moraxella catarrhalis isolate 6 at 10 ug/disc after overnight incubation by disc diffusion assay in presence of 1 mol equiv of glutathione; type: functional
[6] = system: Moraxella catarrhalis; assay: Antibacterial activity against beta-lactamase producing Moraxella catarrhalis isolate 2 at 10 ug/disc after overnight incubation by disc diffusion assay in presence of 1 mol equiv of glutathione; type: functional; conditions: for zone of inhibition at 10 µg/disc: read-out: IZ
[7] = system: Enterococcus faecalis; assay: Antibacterial activity against non-beta-lactamase producing Enterococcus faecalis ATCC 29212 at 10 ug/disc after overnight incubation by disc diffusion assay; type: functional, organism-based; procedure, shortened: as §2
[8] = system: Moraxella catarrhalis; assay: Antibacterial activity against beta-lactamase producing Moraxella catarrhalis isolate 1 at 10 ug/disc after overnight incubation by disc diffusion assay; type: functional; procedure, shortened: as §2
[9] = system: Moraxella catarrhalis; assay: Antibacterial activity against beta-lactamase producing Moraxella catarrhalis isolate 2 at 10 ug/disc after overnight incubation by disc diffusion assay; type: functional; conditions: read-out: IZ; procedure, shortened: as §2
[10] = system: Staphylococcus aureus; assay: Antibacterial activity against non-beta-lactamase producing Staphylococcus aureus ATCC 25923 after 48 hrs by microdilution broth method; type: functional, organism-based; procedure, shortened: as §1
[11] = system: Moraxella catarrhalis; assay: Antibacterial activity against beta-lactamase producing Moraxella catarrhalis isolate 6 at 10 ug/disc after overnight incubation by disc diffusion assay; type: functional; procedure, shortened: as §2
[12] = system: Pseudomonas aeruginosa; assay: Antibacterial activity against non-beta-lactamase producing Pseudomonas aeruginosa ATCC 27853 at 10 ug/disc after overnight incubation by disc diffusion assay; type: functional, organism-based; procedure, shortened: as §2
[13] = system: Moraxella catarrhalis; assay: Antibacterial activity against beta-lactamase producing Moraxella catarrhalis isolate 3 at 10 ug/disc after overnight incubation by disc diffusion assay in presence of 1 mol equiv of glutathione; type: functional
[14] = system: Moraxella catarrhalis; assay: Antibacterial activity against beta-lactamase producing Moraxella catarrhalis isolate 5 at 10 ug/disc after overnight incubation by disc diffusion assay; type: functional; conditions: read-out: IZ; procedure, shortened: as §2
[15] = system: Moraxella catarrhalis; assay: Antibacterial activity against beta-lactamase producing Moraxella catarrhalis isolate 5 at 10 ug/disc after overnight incubation by disc diffusion assay in presence of 1 mol equiv of glutathione; type: functional; conditions: for zone of inhibition at 10 µg/disc: read-out: IZ
[16] = system: Moraxella catarrhalis; assay: Antibacterial activity against beta-lactamase producing Moraxella catarrhalis isolate 1 at 10 ug/disc after overnight incubation by disc diffusion assay in presence of 1 mol equiv of glutathione; type: functional; conditions: for zone of inhibition at 10 µg/disc: read-out: IZ
[17] = system: Moraxella catarrhalis; assay: Antibacterial activity against beta-lactamase producing Moraxella catarrhalis isolate 3 at 10 ug/disc after overnight incubation by disc diffusion assay; type: functional; procedure, shortened: as §2
[18] = system: Enterococcus faecalis; assay: Antibacterial activity against non-beta-lactamase producing Enterococcus faecalis ATCC 29212 after 48 hrs by microdilution broth method; type: functional, organism-based; procedure, shortened: as §1
[19] = system: Pseudomonas aeruginosa; assay: Antibacterial activity against non-beta-lactamase producing Pseudomonas aeruginosa ATCC 27853 after 48 hrs by microdilution broth method; type: functional, organism-based; procedure, shortened: as §1
[20] = system: Moraxella catarrhalis; assay: Antibacterial activity against beta-lactamase producing Moraxella catarrhalis isolate 2 after 48 hrs incubation by microdilution broth method; type: functional; conditions: isolate 2, 48 h; procedure, shortened: as §1
[21] = system: Escherichia coli; assay: Antibacterial activity against non-beta-lactamase producing Escherichia coli ATCC 25922 at 10 ug/disc after overnight incubation by disc diffusion assay; type: functional, organism-based; procedure, shortened: as §2
[22] = system: Moraxella catarrhalis; assay: Antibacterial activity against beta-lactamase producing Moraxella catarrhalis isolate 3 after 48 hrs incubation by microdilution broth method; type: functional; conditions: isolate 3, 48 h; procedure, shortened: as §1
[23] = system: Moraxella catarrhalis; assay: Antibacterial activity against beta-lactamase producing Moraxella catarrhalis isolate 5 after 48 hrs incubation by microdilution broth method; type: functional; conditions: isolate 5, 48 h; procedure, shortened: as §1
[24] = system: Moraxella catarrhalis; assay: Antibacterial activity against beta-lactamase producing Moraxella catarrhalis isolate 6 after 48 hrs incubation by microdilution broth method; type: functional; conditions: isolate 6, 48 h; procedure, shortened: as §1
[25] = system: Moraxella catarrhalis; assay: Antibacterial activity against beta-lactamase producing Moraxella catarrhalis isolate 1 after 48 hrs incubation by microdilution broth method; type: functional; conditions: isolate 1, 48 h; procedure, shortened: as §1
[26] = system: Moraxella catarrhalis; assay: Antibacterial activity against beta-lactamase producing Moraxella catarrhalis isolate 4 at 10 ug/disc after overnight incubation by disc diffusion assay in presence of 1 mol equiv of glutathione; type: functional; conditions: for zone of inhibition at 10 µg/disc: read-out: IZ
[27] = system: Staphylococcus aureus; assay: Antibacterial activity against non-beta-lactamase producing Staphylococcus aureus ATCC 25923 at 10 ug/disc after overnight incubation by disc diffusion assay; type: functional, organism-based; procedure, shortened: as §2

SMILES	Activity [1]	MBC [2] [mg/L]	MBC [3] [mg/L]	inhibition zone (IZ) [5]	zone of inhibition at 10 µg/disc [6] [mm]	Activity [7]	inhibition zone (IZ) [8]	zone of inhibition at 10 µg/disc [9] [mm]	Activity [10]	inhibition zone (IZ) [11]	Activity [12]	inhibition zone (IZ) [13]	zone of inhibition at 10 µg/disc [14] [mm]	zone of inhibition at 10 µg/disc [15] [mm]	inhibition zone (IZ) [16]	inhibition zone (IZ) [17]	Activity [18]	Activity [19]	Activity [21]	Activity [27]	further results
CCC(C=O)(CC)SSC(CC)(CC)C1C(OC)C(=O)N1CC(=O)OC (racemic)	inactive	< 15.6	200 (≈ 493 µM)	inactive	7	inactive	inactive	10	inactive	inactive	inactive	inactive	7	7	inactive	inactive	inactive	inactive	inactive	inactive	inhibition zone (IZ) [4]: inactive; MBC [20]: > 500 mg/L; MBC [22]: < 15.6 mg/L; MBC [23]: < 15.6 mg/L; MBC [24]: < 15.6 mg/L; MBC [25]: > 500 mg/L; inhibition zone (IZ) [26]: inactive
O=C1CC(Sc2ccc(S)cc2)N1 (racemic)	inactive	500 (≈ 2370 µM)	25 (≈ 118 µM)	inactive	7	inactive	inactive	8	inactive	inactive	inactive	inactive	8	7	–	inactive	inactive	inactive	inactive	inactive	zone of inhibition at 10 µg/disc [4]: 7 mm; zone of inhibition at 10 µg/disc [16]: 7 mm; MBC [20]: 125 mg/L (≈ 592 µM); MBC [22]: 125 mg/L (≈ 592 µM); MBC [23]: 125 mg/L (≈ 592 µM); MBC [24]: 125 mg/L (≈ 592 µM); MBC [25]: 250 mg/L (≈ 1180 µM); zone of inhibition at 10 µg/disc [26]: 7 mm
CC(=O)SC1CC(=O)N1 (racemic)	inactive	–	–	–	19	inactive	–	20	inactive	–	inactive	–	28	24	–	–	inactive	inactive	inactive	inactive	zone of inhibition at 10 µg/disc [4]: 26 mm; zone of inhibition at 10 µg/disc ([5]; read-out: IZ): 19 mm; zone of inhibition at 10 µg/disc ([8]; read-out: IZ): 19 mm; zone of inhibition at 10 µg/disc ([11]; read-out: IZ): 20 mm; zone of inhibition at 10 µg/disc ([13]; read-out: IZ): 19 mm; zone of inhibition at 10 µg/disc [16]: 16 mm; zone of inhibition at 10 µg/disc ([17]; read-out: IZ): 24 mm; zone of inhibition at 10 µg/disc [26]: 22 mm
CCC(CC)(CO)SC1CC(=O)N1 (configuration not stated)	inactive	–	–	–	–	inactive	–	–	inactive	–	inactive	inactive	–	–	inactive	–	inactive	inactive	inactive	inactive	inhibition zone (IZ) [6]: inactive; inhibition zone (IZ) [15]: inactive; inhibition zone (IZ) [26]: inactive

— ChEMBL document CHEMBL1914320, “C4-alkylthiols with activity against Moraxella catarrhalis and Mycobacterium tuberculosis” (Bioorg Med Chem, 2011)
